The list is not random: actives were taken first. Their share in the collection is about 3.9%.
Jurkat NFkB inh: inhibitors of the PMA/ionomycin-induced NF-kB reporter in Jurkat cells; PMA/ionomycin-induced NF-kB luciferase reporter, luminescence; inhibition, % at 4 µM; hit rate 0.53% among 330,000; AID 435003; in the data active means inhibition above about 50%
697 NFkB inh: lowers PMA/ionomycin-induced NF-kB signal in 697 B cells | inhibition, % at 4 µM | hit rate 0.33% among 330,000 | 697 B-cell NF-kB luciferase reporter, 16 h; in the data active means inhibition above about 35%
Gli-Sufu block: Gli-Sufu pathway antagonism | Sufu-KO-LIGHT fibroblasts, Gli luciferase reporter luminescence | inhibition, % at 5 µM | hit rate 0.74% among 340,000 | AID 588413;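 active means inhibition above about 55%, limit read from the data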
UPR CHOP act: apoptotic UPR (CHOP) activation | activation, % at 10 µM | AID 449763 | hit rate 0.34% among 330,000 | CHO-CHOP luciferase reporter, luminescence; percent of tunicamycin response over DMSO baseline;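 active means at 10 µM dose, activation of 40% or more, normalized to positive control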
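System: CHO-CHOP luciferase reporter cell line; amount: 500 cells/well; buffer or medium: F12 medium containing 10% fetal bovine serum; incubation: 6 h compound exposure at 37 °C after overnight seeding; measured by: luciferase luminescence after 10 min with Steady-Glo reagent; evaluation: % reporter activation, DMSO baseline versus tunicamycin full activation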
XBP1 UPR activ: activators of adaptive arm of unfolded protein response (XBP1) | CHO-XBP1 luciferase reporter, IRE1-XBP1 UPR activation, luminescence; percent of tunicamycin response, DMSO as zero | activation, % at 20 µM | hit rate 0.33% among 330,000 | AID 463104;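 active means versus positive control, 20 µM dose yields 30% or more activation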
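Assay system: IRE1-XBP1 luciferase reporter CHO line. Input: 1000 cells/well. Buffer or medium: F12 with 10% serum. Doses: 20 µM, 1% DMSO. Times: overnight seeding at 37 °C, 6 h compound treatment at 37 °C. Technique: Steady-Glo luciferase glow luminescence, 10 min after reagent addition.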
CHOP inh: CHOP inhibition in unfolded protein response; CHO-K1 CHOP-promoter luciferase, tunicamycin-induced, 15-18 h; inhibition, % at 10 µM; hit rate 3.8% among 220,000;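 active means compounds that reduced the stress-induced luciferase reporter signal by more than about 70% of percent inhibition, limit read from the data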
Jurkat NFkB conf: inhibitors of the PMA/ionomycin-induced NF-kB reporter in Jurkat cells, retest | shares compounds with Jurkat NFkB inh | Jurkat NF-kB luciferase, 16 h | inhibition, % at 4 µM | hit rate 27% among 2,700;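 active means inhibition reaching about 45% at 4 µM in either replicate, limit read from the data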
697 NFkB conf: lowers PMA/ionomycin-induced NF-kB signal in 697 B cells; shares compounds with 697 NFkB inh; 697 B-cell NF-kB luciferase, 16 h; inhibition, % at 4 µM; hit rate 35% among 2,000; in the data active means inhibition mostly above about 28%, no sharp cut-off; inactive means mostly below about 22%
Of the large screens only hits and unclear results are named; the others gave an inactive call (follow-up assays come after a bar, where shown).

COc1ccccc1NS(=O)(=O)c1cn(C)cn1	none (no result: CHOP inh)
O=C(CSCc1ccccc1)N1CCN(c2ccccc2)CC1	none
Cc1cccc(C(=O)n2c(=S)nc3ccccn32)c1	none | 697 NFkB conf inactive
CC(=O)Nc1sc(C)c(C)c1C(=O)OCC(=O)N(CC(C)C)c1c(N)n(Cc2ccccc2)c(=O)[nH]c1=O	none (no result: CHOP inh)
COc1ccc(C2=Nn3c(nnc3-c3ccccn3)SC2)cc1	none
O=C(O)C(=O)/C(=C\c1ccc(Cl)cc1)c1ccc2ccccc2n1	none | Jurkat NFkB conf inactive
COc1ccc(C(=O)Nc2ccccc2C(=O)N/N=C/c2cccc3ccccc23)cc1	none | 697 NFkB conf inactive
COC(=O)c1ccc2c(c1)NC(=O)C(N(CC(C)C)CC(C)C)S2 (configuration not stated)	none
Cc1ccc(/C=C/c2nc3ccccc3c(=O)[nH]2)cc1	CHOP inh 88.1 | 697 NFkB conf inactive
S=C(c1ccc(-c2ccc(Br)cc2)o1)N1CCCCC1	none | Jurkat NFkB conf inactive
C/C(CC(=O)Nc1ccc2ccccc2c1)=N\NC(=O)c1ccc(O)c(O)c1	none (no result: CHOP inh)
COc1ccc(-c2nnc(SCC(=O)/C(C#N)=C(\C)N)o2)cc1	none | Jurkat NFkB conf inactive
O=C(O)c1cccc(COc2ccc3c(c2)CCC3)c1	Jurkat NFkB inh 70, 697 NFkB inh 61, CHOP inh 93 | Jurkat NFkB conf 64 | 697 NFkB conf 45
Cc1ccc(-n2ncc3c(NCc4cccnc4)ncnc32)cc1C	none (no result: CHOP inh) | 697 NFkB conf inactive
CN(C)c1ccc(/C=N\Nc2ccccn2)cc1	none (no result: CHOP inh) | Jurkat NFkB conf inactive
O=C1C(=Cc2cccs2)C(=O)c2ccccc21	none
Cc1cc2sc3ccc(C#CC4(O)CCCCC4)cc3c(=O)c2cc1C	Jurkat NFkB inh 83, 697 NFkB inh 88 (no result: Gli-Sufu block, CHOP inh) | Jurkat NFkB conf 97 | 697 NFkB conf 75
CCOC(=O)c1c(C)[nH]c(C(=O)OCC(=O)N(CC(C)C)C2CCS(=O)(=O)C2)c1C (configuration not stated)	none (no result: CHOP inh)
CCC(C)(C)c1ccc(OCCCC[n+]2ccc(C)cc2)c(C(C)(C)CC)c1	Jurkat NFkB inh 54, 697 NFkB inh 81, Gli-Sufu block 84, CHOP inh 76 | Jurkat NFkB conf 55 | 697 NFkB conf 44
Cc1cccc(C(=O)OCC(=O)N(CC(C)C)c2c(N)n(Cc3ccccc3)c(=O)[nH]c2=O)c1C	none (no result: CHOP inh)
O=C(O)c1ccc(OCc2cn3ccccc3n2)cc1	none
COc1ccc(-c2c(C)nc3c(-c4ccsc4)cnn3c2N)cc1	none (no result: CHOP inh) | Jurkat NFkB conf inactive | 697 NFkB conf inactive
COc1ccc(S(=O)(=O)N2CCCCCC2)cc1NC(=O)CN1C(=O)CNC1=O	none (no result: CHOP inh)
O=C1CN(C(=O)COC(=O)c2ccc([N+](=O)[O-])o2)c2ccccc2N1	none (no result: CHOP inh)
C=C(Cl)COc1ccc2c(CCCC)cc(=O)oc2c1	none
CC(C)(C)c1ccc(-c2noc(CCC(=O)Nc3cccnc3)n2)cc1	697 NFkB inh 90.8, Gli-Sufu block 70.6 (no result: CHOP inh) | 697 NFkB conf 91.3
Cc1ccc(Cn2ccsc2=NC(=O)CCl)cc1	Jurkat NFkB inh 78, 697 NFkB inh 94 | Jurkat NFkB conf 51 | 697 NFkB conf 98
Cc1cccc(N2CCN(C(=O)c3ccc(N4CCCC4=O)cc3)CC2C)c1 (configuration not stated)	none
CCCNC(=O)C1CC(=O)N(c2ccc(OCc3ccc(F)cc3)cc2)C1 (configuration not stated)	none (no result: CHOP inh) | Jurkat NFkB conf inactive
CC(=O)CCSc1ncnc2sc(-c3ccccc3)cc12	none (no result: CHOP inh) | 697 NFkB conf inactive
Cn1c(=O)cc(OCCCC(=O)NCc2ccccn2)c2ccccc21	697 NFkB inh 36.5 | 697 NFkB conf 31.2
Cc1nc2ccccn2c1-c1csc(Nc2cccc(O)c2)n1	none (no result: Jurkat NFkB inh, 697 NFkB inh, UPR CHOP act, XBP1 UPR activ)
O=C(CCN1C(=O)S/C(=C\c2ccc(F)cc2)C1=O)Nc1ccc(O)cc1C(=O)O	none (no result: CHOP inh)
CC(Nc1ncnc2sccc12)c1ccccc1 (configuration not stated)	Jurkat NFkB inh 61, 697 NFkB inh 43, Gli-Sufu block 71 (no result: CHOP inh) | Jurkat NFkB conf 62 | 697 NFkB conf 60
CCCCCCn1ccc(=N)cc1	Jurkat NFkB inh 63, 697 NFkB inh 72 (no result: CHOP inh) | Jurkat NFkB conf 56 | 697 NFkB conf 73
CCCc1c(NC(=O)Nc2ccc(F)cc2)cnn1-c1ccccc1	none | 697 NFkB conf inactive
CCCCNc1ncnc2c1cnn2-c1ccc(Cl)cc1	none (no result: CHOP inh) | 697 NFkB conf inactive
Cc1cc(-c2csc(Nc3ccccn3)n2)ccc1F	none (no result: CHOP inh) | Jurkat NFkB conf inactive
COCCn1c(SC(C)C(=O)Nc2ncc(Cl)cc2Cl)nc2ccccc21 (configuration not stated)	none | 697 NFkB conf inactive
Cc1ccc(NC(=S)NC(=O)Cc2ccccc2)c(O)c1	none (no result: CHOP inh)
COc1cc(/C=N/NC(=S)Nc2cccc(C(=O)O)c2)ccc1O	Jurkat NFkB inh 54, 697 NFkB inh 38 | Jurkat NFkB conf 50 | 697 NFkB conf 38
O=C(COc1ccc([N+](=O)[O-])cc1Cl)N(C1CCCCC1)C1CCS(=O)(=O)C1 (configuration not stated)	none (no result: CHOP inh)
O=C(Nc1ccc2ccccc2c1)c1onc2c1CCCC2	none | Jurkat NFkB conf inactive | 697 NFkB conf inactive
O=C(Nc1ccc2ccccc2c1)c1ccc(Cl)cc1Cl	none | Jurkat NFkB conf inactive | 697 NFkB conf inactive
COc1cccc(NC(=O)c2c(F)cccc2F)c1	697 NFkB inh 39.2 (no result: CHOP inh) | 697 NFkB conf inactive
COC(=O)C1=C(Cn2cnc3ccccc32)NC(=O)NC1c1cc(C)ccc1C (configuration not stated)	none
CC(C)(C)c1csc(NC(=O)c2ccncc2)n1	none
O=C(NCCC1=CCCCC1)NC12CC3CC(CC(C3)C1)C2	none | Jurkat NFkB conf inactive
COc1ccc(-n2nc3cc(C)c(N)c(Br)c3n2)cc1	none | Jurkat NFkB conf inactive
c1cc(-c2cc3cc(N4CCOCC4)ccc3o2)cs1	none (no result: CHOP inh) | Jurkat NFkB conf inactive | 697 NFkB conf inactive
CNc1nc(SCc2ccccc2)nc(N2CCOCC2)n1	none
Cc1nn(CCCC(=O)NCc2ccc(F)cc2)c(=O)c2nccn12	none (no result: CHOP inh)
COc1ccc2[nH]c3c(c2c1)CCn1c-3nc2ccccc2c1=O	CHOP inh 71 | Jurkat NFkB conf inactive | 697 NFkB conf inactive

High-throughput results from PubChem.
